Active and inactive are the calls of the source. The rule behind the calls is not given here.
Assays:
[1] = target: T1, Carbonic anhydrase 9 (Homo sapiens, UniProt Q16790)
[2] = target: T1, Carbonic anhydrase 9; experiment: Inhibition of human recombinant transmembrane CA9 catalytic domain after 15 mins by stopped-flow CO2 hydration method
Outline: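 Recombinant CA IX catalytic domain was preincubated with inhibitor for 15 min at room temperature. CO2 hydration was followed by stopped-flow with phenol red (0.2 mM, 557 nm) in 20 mM Hepes pH 7.5 with 20 mM Na2SO4, CO2 1.7–17 mM. Initial rates came from at least six traces of the first 5–10% of reaction, minus uncatalyzed rates. Inhibitor dilutions went down to 0.01 nM in water.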

[3] = target: Carbonic anhydrase 2 (Homo sapiens, UniProt P00918); experiment: Inhibition of full length human recombinant CA2 cytosolic isoform after 6 hrs by stopped-flow CO2 hydration method
[4] = target: Carbonic anhydrase 2 (Homo sapiens, UniProt P00918, A65S/N67Q); experiment: Inhibition of human CA2 Ala65Ser and Asn67Gln double mutant expressed in Escherichia coli strain BL21 (DE3) after 6 hrs by stopped-flow CO2 hydration method
Outline: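 CA II mutant mimicking the CA IX active site was expressed in E. coli BL21(DE3), IPTG-induced, and purified by His-trap, gel filtration and Mono-Q. Enzyme and inhibitor were preincubated 6 h at 4 °C. Stopped-flow CO2 hydration used phenol red (0.2 mM, 557 nm), 20 mM Hepes pH 7.5, 20 mM Na2SO4 and CO2 1.7–17 mM, with uncatalyzed rates subtracted. Three assays were run.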

[5] = target: Carbonic anhydrase 1 (Homo sapiens, UniProt P00915); experiment: Inhibition of full length human recombinant CA1 cytosolic isoform after 6 hrs by stopped-flow CO2 hydration method
Chain of Carbonic anhydrase 1 (P00915 whole entry, canonical isoform): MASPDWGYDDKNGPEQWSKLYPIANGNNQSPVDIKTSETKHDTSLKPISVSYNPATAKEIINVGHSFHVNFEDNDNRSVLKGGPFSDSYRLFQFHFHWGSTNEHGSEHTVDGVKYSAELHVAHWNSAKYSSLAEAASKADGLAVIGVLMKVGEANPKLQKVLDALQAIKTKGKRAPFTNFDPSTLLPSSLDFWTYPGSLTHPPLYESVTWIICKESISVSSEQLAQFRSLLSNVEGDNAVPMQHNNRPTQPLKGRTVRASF

Ki [1] [µM]	inhibition [2]	Ki [3] [µM]	Ki [4] [µM]	Ki [5] [µM]	SMILES
0.049	inactive	–	–	–	COc1cccc(-c2cn(-c3ccc4c(c3)C=CS(=O)(=O)O4)nn2)c1
0.06	inactive	–	–	–	C[Si](C)(C)c1cn(-c2ccc3c(c2)C=CS(=O)(=O)O3)nn1
0.058	inactive	–	–	–	O=S1(=O)C=Cc2cc(-n3cc(CO)nn3)ccc2O1
–	inactive	–	–	–	COc1cc2oc(=O)ccc2cc1[C@@H](O)CC(C)C
3.77	inactive	> 100	–	–	O=[N+]([O-])c1ccc2c(c1)C=CS(=O)(=O)O2
0.275	inactive	> 100	2.37	–	O=S1(=O)C=Cc2cc(OCc3ccccc3)ccc2O1
0.074	inactive	–	–	–	O=S1(=O)C=Cc2cc(-n3cc(-c4ccc(OC(F)(F)F)cc4)nn3)ccc2O1
0.95	inactive	–	–	–	COC(=O)c1cn(-c2ccc3c(c2)C=CS(=O)(=O)O3)nn1
0.046	inactive	–	–	–	Nc1ccc2c(c1)C=CS(=O)(=O)O2
0.018	inactive	–	–	–	COc1ccc(-c2cn(-c3ccc4c(c3)C=CS(=O)(=O)O4)nn2)cc1
3.26	inactive	> 100	–	> 100	O=S1(=O)C=Cc2cc(Cl)cc(Cl)c2O1
–	inactive	–	–	–	O=c1ccc2ccccc2o1
0.025	inactive	–	–	–	CCN(CC)Cc1cn(-c2ccc3c(c2)C=CS(=O)(=O)O3)nn1
0.048	inactive	–	–	–	O=S1(=O)C=Cc2cc(-n3cc(-c4cccc(C(F)(F)F)c4)nn3)ccc2O1
0.029	inactive	–	–	–	O=S1(=O)C=Cc2cc(-n3cc(-c4ccccc4)nn3)ccc2O1
0.3	inactive	> 100	0.8	–	O=S1(=O)C=Cc2cc(O)ccc2O1
0.086	inactive	–	–	–	CCOC(=O)c1cn(-c2ccc3c(c2)C=CS(=O)(=O)O3)nn1
0.375	inactive	> 100	–	> 100	O=S1(=O)C=Cc2c(ccc3ccccc23)O1
6.83	inactive	> 100	0.93	> 100	O=S1(=O)C=Cc2cc(Br)ccc2O1

Reference: ChEMBL document CHEMBL2321814, “Sulfocoumarins (1,2-benzoxathiine-2,2-dioxides): a class of potent and isoform-selective inhibitors of tumor-associated carbonic anhydrases” (J Med Chem, 2013)
